{"data": "Measurements of several laboratories", "USP51": "Ubiquitin carboxyl-terminal hydrolase 51 (USP51, Homo sapiens, UniProt Q70EK9)", "SLC6A3": "Sodium-dependent dopamine transporter (SLC6A3, Homo sapiens, UniProt Q01959)", "DRD3": "D(3) dopamine receptor (DRD3, Homo sapiens, UniProt P35462)", "CA12": "Carbonic anhydrase 12 (CA12, Homo sapiens, UniProt O43570)", "Lyn": "Tyrosine-protein kinase Lyn (Lyn, Mus musculus, UniProt P25911)", "PPARG": "Peroxisome proliferator-activated receptor gamma (PPARG, Homo sapiens, UniProt P37231)", "note": "Protocols differ between the studies behind these lines."}
{"Compound": "NC(=O)NC1NC(=O)NC1=O (stereo not drawn)", "target": "USP51", "effect on": "enzyme activity", "action": "inhibitor", "concentration": "5 µM", "inhibition": "13%"}
{"Compound": "Clc1ccc(C(c2ccccc2)c2nnnn2CCCN2CCC(Cc3ccccc3)CC2)cc1 (stereo not drawn)", "target": "SLC6A3", "effect on": "transporter uptake", "action": "inhibitor", "cells": "HEK293", "concentration": "1 µM", "inhibition": "93.8%"}
{"Compound": "C=CCn1c(SCC(=O)NC2=NN(c3ccccc3)C(=O)C2)nnc1-c1cccs1", "target": "DRD3", "effect on": "enzyme activity", "action": "inhibitor", "concentration": "10 µM", "inhibition": "-4.7%"}
{"Compound": "O=C1NC(=S)C(=Cc2cn(-c3ccccc3)nc2-c2ccc(Br)cc2)S1", "target": "CA12", "effect on": "enzyme activity", "action": "inhibitor", "method": "absorbance", "concentration": "1 µM", "inhibition": "32.3%"}
{"Compound": "CNc1cc(Oc2cc(C(=O)Nc3cc(N4CCN(C)CC4)cc(C(F)(F)F)c3)ccc2C)ncn1", "target": "Serine/threonine-protein kinase ATR (ATR, Homo sapiens, UniProt Q13535)", "effect on": "target engagement in cells", "action": "inhibitor", "method": "chemoproteomics", "cells": "Huh-7", "concentration": "1 µM", "inhibition": "-18%"}
{"Compound": "C[C@H](CCC(=O)NCC(=O)O)[C@H]1CC[C@H]2[C@@H]3[C@H](O)C[C@@H]4C[C@H](O)CC[C@]4(C)[C@H]3C[C@H](O)[C@]12C", "target": "USP51", "effect on": "enzyme activity", "action": "inhibitor", "concentration": "5 µM", "inhibition": "0%"}
{"Compound": "CC(=O)Nc1ccc(N2CC(O)=C(c3nc4ccccc4[nH]3)C2=N)cc1", "target": "DRD3", "effect on": "enzyme activity", "action": "inhibitor", "concentration": "10 µM", "inhibition": "-23.2%"}
{"Compound": "c1ccc(CCCC2CCN(CCCCn3nnnc3C(c3ccccc3)c3ccccc3)CC2)cc1", "target": "SLC6A3", "effect on": "transporter uptake", "action": "inhibitor", "cells": "HEK293", "concentration": "1 µM", "inhibition": "63%"}
{"Compound": "CCOC(=O)C1CSc2[nH]c(=O)sc2C1c1cn(-c2ccccc2)nc1-c1ccccc1 (stereo not drawn)", "target": "CA12", "effect on": "enzyme activity", "action": "inhibitor", "method": "absorbance", "concentration": "1 µM", "inhibition": "46.7%"}
{"Compound": "Fc1ccc(C(c2ccc(F)cc2)c2nnnn2CCCCN2CCN(Cc3ccccc3)CC2)cc1", "target": "SLC6A3", "effect on": "transporter uptake", "action": "inhibitor", "cells": "HEK293", "concentration": "1 µM", "inhibition": "95.7%"}
{"Compound": "CC(C)=CCC[C@](C)(O)[C@H]1CC[C@]2(C)[C@@H]1[C@H](O)C[C@@H]1[C@@]3(C)CC[C@H](O[C@@H]4O[C@H](CO)[C@@H](O)[C@H](O)[C@H]4O[C@@H]4O[C@H](CO)[C@@H](O)[C@H](O)[C@H]4O)C(C)(C)[C@@H]3CC[C@]12C", "target": "USP51", "effect on": "enzyme activity", "action": "inhibitor", "concentration": "5 µM", "inhibition": "0%"}
{"Compound": "Clc1ccc(C(c2ccc(Cl)cc2)c2nnnn2CCCCN2CCC(Cc3ccccc3)CC2)cc1", "target": "SLC6A3", "effect on": "transporter uptake", "action": "inhibitor", "cells": "HEK293", "concentration": "1 µM", "inhibition": "78.5%"}
{"Compound": "O=C(CO)[C@@H](O)[C@H](O)[C@H](O)CO", "target": "USP51", "effect on": "enzyme activity", "action": "inhibitor", "concentration": "5 µM", "inhibition": "97%"}
{"Compound": "Clc1ccc(C(c2ccc(Cl)cc2)c2nnnn2CCCCN2CCC(c3ccccc3)CC2)cc1", "target": "SLC6A3", "effect on": "transporter uptake", "action": "inhibitor", "cells": "HEK293", "concentration": "1 µM", "inhibition": "90.1%"}
{"Compound": "CC1CCC(C(C)C)C(O)C1 (racemic)", "target": "USP51", "effect on": "enzyme activity", "action": "inhibitor", "concentration": "5 µM", "inhibition": "37%"}
{"Compound": "CCOC(=O)C1CSc2[nH]c(=O)sc2C1c1cn(-c2ccccc2)nc1-c1ccc(Cl)cc1 (stereo not drawn)", "target": "CA12", "effect on": "enzyme activity", "action": "inhibitor", "method": "absorbance", "concentration": "0.1 µM", "inhibition": "46.4%"}
{"Compound": "Nc1[nH]cnc2ncnc1-2", "target": "USP51", "effect on": "enzyme activity", "action": "inhibitor", "concentration": "5 µM", "inhibition": "33%"}
{"Compound": "CCN(CC)CCNC(=O)c1c(C)[nH]c(/C=C2\\C(=O)Nc3ccc(F)cc32)c1C", "target": "Lyn", "effect on": "enzyme activity", "action": "inhibitor", "concentration": "10 µM", "inhibition": "98%"}
{"Compound": "CCOC(=O)C1CSc2[nH]c(=O)sc2C1c1cn(-c2ccccc2)nc1-c1ccc(Br)cc1 (stereo not drawn)", "target": "CA12", "effect on": "enzyme activity", "action": "inhibitor", "method": "absorbance", "concentration": "100 µM", "inhibition": "92.1%"}
{"Compound": "Clc1ccc(C(c2ccccc2)c2nnnn2CCCCN2CCN(CCCc3ccccc3)CC2)cc1 (stereo not drawn)", "target": "SLC6A3", "effect on": "transporter uptake", "action": "inhibitor", "cells": "HEK293", "concentration": "1 µM", "inhibition": "81.6%"}
{"Compound": "FC(F)(F)c1cccc(-c2ccc(CNCCCN3CCOCC3)o2)c1", "target": "DRD3", "effect on": "enzyme activity", "action": "inhibitor", "concentration": "10 µM", "inhibition": "50.7%"}
{"Compound": "O=C(c1ccc(Cl)cc1)N(Cc1ccccc1)C1CCCCC1", "target": "PPARG", "effect on": "cell-free assay", "concentration": "10 µM", "inhibition": "14.6%"}
{"Compound": "COc1ccccc1O", "target": "USP51", "effect on": "enzyme activity", "action": "inhibitor", "concentration": "5 µM", "inhibition": "0%"}
{"Compound": "CS(=O)(=O)c1ccc(Nc2ccc3c(c2)OCO3)c([N+](=O)[O-])c1", "target": "Solute carrier family 2, facilitated glucose transporter member 5 (SLC2A5, Homo sapiens, UniProt P22732)", "effect on": "transporter uptake", "action": "inhibitor", "cells": "MCF7", "concentration": "25 µM", "inhibition": "~90%"}
{"Compound": "CC(C)c1ccccc1OCCOCC(O)CN1CCN(c2cccc(C(F)(F)F)c2)CC1 (stereo not drawn)", "target": "DRD3", "effect on": "enzyme activity", "action": "inhibitor", "concentration": "10 µM", "inhibition": "14.3%"}
{"Compound": "N#CC1CSc2[nH]c(=O)sc2C1c1cn(-c2ccccc2)nc1-c1ccc(Br)cc1 (stereo not drawn)", "target": "CA12", "effect on": "enzyme activity", "action": "inhibitor", "method": "absorbance", "concentration": "1 µM", "inhibition": "61.5%"}
{"Compound": "Clc1ccc(C(c2ccccc2)c2nnnn2CCCN2CCC(CCc3ccccc3)CC2)cc1 (stereo not drawn)", "target": "SLC6A3", "effect on": "transporter uptake", "action": "inhibitor", "cells": "HEK293", "concentration": "1 µM", "inhibition": "78.4%"}
{"Compound": "CNC(=O)c1cc(Oc2ccc(NC(=O)Nc3ccc(Cl)c(C(F)(F)F)c3)cc2)ccn1", "target": "Lyn", "effect on": "enzyme activity", "action": "inhibitor", "concentration": "10 µM", "inhibition": "95%"}
{"Compound": "O=c1ccc2cc3ccoc3cc2o1", "target": "USP51", "effect on": "enzyme activity", "action": "inhibitor", "concentration": "5 µM", "inhibition": "0%"}
{"Compound": "NS(=O)(=O)c1ccc(CCNCc2ccc(-c3ccccc3F)o2)cc1", "target": "DRD3", "effect on": "enzyme activity", "action": "inhibitor", "concentration": "10 µM", "inhibition": "44.2%"}
{"Compound": "COc1cc(NC(C)=O)c(Cl)cc1C(=O)Nc1nccs1", "target": "PPARG", "effect on": "cell-free assay", "concentration": "10 µM", "inhibition": "31.6%"}
{"Compound": "NS(=O)(=O)c1ccc(CCNCc2cccc3ccccc23)cc1", "target": "DRD3", "effect on": "enzyme activity", "action": "inhibitor", "concentration": "10 µM", "inhibition": "39.3%"}
{"Compound": "CCN(c1cc(C#CCN2CCOCC2)cc(C(=O)NCc2c(C)cc(C)[nH]c2=O)c1C)[C@H]1CC[C@H](N(C)CCOC)CC1", "target": "Protein arginine N-methyltransferase 1 (PRMT1, Homo sapiens, UniProt Q99873)", "effect on": "enzyme activity", "action": "inhibitor", "concentration": "1 µM", "inhibition": "10%"}
{"Compound": "CCOC(=O)C1CSc2[nH]c(=O)sc2C1c1cn(-c2ccccc2)nc1-c1ccc(C)cc1 (stereo not drawn)", "target": "CA12", "effect on": "enzyme activity", "action": "inhibitor", "method": "absorbance", "concentration": "10 µM", "inhibition": "83.1%"}
{"Compound": "O=C(CCN1CCC(O)(c2ccc(F)cc2)C1)c1ccc2c(c1)OCCO2 (stereo not drawn)", "target": "DRD3", "effect on": "enzyme activity", "action": "inhibitor", "concentration": "10 µM", "inhibition": "9%"}
{"Compound": "c1ccc(CCC2CCN(CCCn3nnnc3C(c3ccccc3)c3ccccc3)CC2)cc1", "target": "SLC6A3", "effect on": "transporter uptake", "action": "inhibitor", "cells": "HEK293", "concentration": "1 µM", "inhibition": "68.3%"}
{"Compound": "CCOC(=O)C1CSc2[nH]c(=O)sc2C1c1cn(-c2ccccc2)nc1-c1ccc(OC)cc1 (stereo not drawn)", "target": "CA12", "effect on": "enzyme activity", "action": "inhibitor", "method": "absorbance", "concentration": "0.1 µM", "inhibition": "37.6%"}
{"Compound": "Cc1ccc(C(C)C)c(OCC(O)CN2CCN(c3ccccc3F)CC2)c1 (stereo not drawn)", "target": "DRD3", "effect on": "enzyme activity", "action": "inhibitor", "concentration": "10 µM", "inhibition": "20.4%"}
{"Compound": "Cc1ccc(Nc2nccc(N(C)c3ccc4c(C)n(C)nc4c3)n2)cc1S(N)(=O)=O", "target": "Lyn", "effect on": "enzyme activity", "action": "inhibitor", "concentration": "0.3 µM", "inhibition": "66%"}
